CSC inhib = cancer stem cell viability inhibitors, primary screen, luminescence; AID 2717, 2010; 1.1% of 300,000 active; inhibition, % at 7.5 µM; cancer stem cell-like cells viability; in the data active = inhibition above about 75%; inconclusive = no clear call, values can overlap the other calls; tested in HMLE shEcad cells
T cruzi repl = inhibitors of intracellular T. cruzi growth, primary screen, luminescence, NIH3T3 host cells; T. cruzi beta-gal in NIH3T3, 90 h; inhibition, % (concentration not given with the values); 1.4% of 300,000 active; AID 1885, 2009;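 active = mean inhibition across valid replicates above about 55%, limit read from the data; inconclusive = mean below that limit but half or more replicates reach it; inactive = mean below it, under half of replicates reach it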;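 also: signal also drops with host cell toxicity which is not excluded here; 0% = plate median of DMSO wells and 100% = zero luminescence signal; higher percent means less beta-gal luminescence so fewer parasites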
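Read-out: Parasite load inhibition, % | Test system: Mouse NIH/3T3 fibroblasts infected with β-gal-expressing T. cruzi Tulahuen C4 | Amount: 5,000 cells/well | Medium: DMEM, 2% fetal bovine serum | Signal: GalScreen β-gal luminescence, detergent lysis, 60 min | Timing: 3 h attach, ≥90 h co-culture | Also added: Tulahuen C4 trypomastigotes, 5000/well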
Bfl-1 A1 inh = caspase 3/7 activation in MEF A1-2A-BIM cells, primary screen, A1 inhibitor project, cell-based, luminescence, HTS | Caspase-Glo 3/7 luminescence, 3 h; percent of clofoctol response, vehicle zero | caspase activation, % (no concentration beside the values) | 0.066% of 330,000 active | AID 2462, 2010;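 active = over half of replicate activation scores above 10%, or exactly half above 10 with the replicate mean above 10; inconclusive = replicate mean below 10 yet half the replicates above 10; inactive = over half of replicates below 10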
Beta cell apopt = inhibitors of cytokine-induced beta cell apoptosis, primary screen, luminescence; INS-1E cytokine-induced death, ATP luminescence, 48 h; percent of positive-control rescue, neutral wells zero; 0.8% of 300,000 active; protection from apoptosis, % (test concentration not listed);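 active = Every replicate reaches about 75%, or at least half do and their mean reaches it too, limit read from the data; inconclusive = At least half of replicates reach the limit but their mean does not; inactive = Under half of replicates reach the limit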;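 also: 0% = cytokine-treated negative control wells and 100% = positive control rescue; higher means more ATP so stronger rescue from cytokine killing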
Calb FLC = C. albicans growth inhibition with fluconazole, primary screen, CaCi-2 strain, Alamar Blue fluorescence. C. albicans CaCi-2 (fluconazole-resistant clinical isolate) + fluconazole, 48 h. 0.57% of 300,000 active. growth inhibition, % (test concentration not listed). AID 1979, 2009;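 active = growth inhibition above about 58% in most replicates, limit read from the data, passing the limit was not always enough; inconclusive = exactly half the replicates above a set limit; inactive = most replicates below a set limit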;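 also: all wells also contain fluconazole at 8 µg/ml as a sub-toxic cotreatment; 0% = median of DMSO wells and 100% = median of geldanamycin control wells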
H9c2 TAG inh = inhibitors of triacylglycerol accumulation, primary screen, cell-based, uHTS, fluorescence, H9c2; H9c2 cells, Nile Red lipid (TAG) fluorescence; cells loaded with 200 µM oleic acid; inhibition, % at 12.5 µM; 0.66% of 230,000 active;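 active = pattern-corrected inhibition of lipid staining of at least 50% with the nuclear-stain viability signal not falling by more than 50%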;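 also: 0% = DMSO wells and 100% = triacsin C control wells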
* = called active by the depositor; u = inconclusive; x = no result shown. A selection: hits, their analogues and other compounds. The true share with any hit is near 3.1%.

SMILES	CSC inhib	T cruzi repl	Bfl-1 A1 inh	Beta cell apopt	Calb FLC	H9c2 TAG inh
Cc1cccc(CSc2nc(N)c(C#N)c(-c3cccs3)c2C#N)c1	5	68*	0	13	1	x
CC12CCC(=O)N1C(C(=O)NCc1ccccc1F)CS2 (stereo not given)	9	-2	0	-1	-11	-13
Cc1ccc(S(=O)c2snnc2C)cc1 (stereo not given)	x	6	0	x	-1	x
COc1ccc(C)cc1NC(=O)n1ncc2cc(Cl)ccc21	9	5	0	3	-5	x
O=C(CSc1nnc(-c2cccnc2)o1)Nc1cccc(F)c1	x	-17	0	-5	-2	12
Cc1ccc(C(=O)NC(=C(Cl)Cl)S(=O)(=O)c2ccccc2)cc1	98*	-20	0	4	19	x
COc1ccc(-c2c[n+]3c(n2-c2ccccc2)SCC3)cc1	-4	61*	-1	x	15	-19
CCN(CC)c1ccc(/C=N/N=C(c2ccccc2)c2ccccc2)c(O)c1	61	28	2	13	-2	22
COCCN(C(=O)CCC(=O)Nc1ccccn1)C(C(=O)NCCC(C)C)c1ccc(C)cc1 (stereo not given)	-7	2	0	0	7	x
CCCCn1c2c(c(=N)c3ccccc31)CCC2	3	21	-1	46	0	-18
O=C(NC1CCCCC1)C(c1ccccc1)N(C(=O)Cc1ccsc1)c1ccccc1 (stereo not given)	-8	-1	0	-8	2	x
CSC[C@@H]1NC(=S)N(c2ccc(C)cc2)C1=O	48	-21	23*	4	-6	2
O=C(NNC(=O)c1cc2ccccc2cc1O)c1cccs1	11	-15	-12	4	91*	x
CC(C)CC(=O)NCc1ccc2[nH]c3c(c2c1)CCCC3	x	4	1	-4	119*	-6
CC1(C)CN(C(=S)Nc2ccc(F)cc2F)C1=O	-18	0	0	-5	5	x
OCCNc1nc(Nc2ccccc2)nc2ccccc12	3	41	-1	5	0	-4
C=CCn1c(CNc2ccc(C)cc2)nnc1SCC(=O)N/N=C/c1ccc(O)cc1O	106*	19	0	1	6	-24

Screening data from PubChem BioAssay.
